Measured values from ChEMBL document CHEMBL4007399, “Discovery and Synthesis of a Phosphoramidate Prodrug of a Pyrrolo[2,1-f][triazin-4-amino] Adenine C-Nucleoside (GS-5734) for the Treatment of Ebola and Emerging Viruses” (J Med Chem, 2017).

Experiments:
[1] = Lipophilicity, log D of the compound after 30 mins by HPLC/UV method; type: physicochemical; conditions: 0.5 h
Ebolavirus [2] = assay: Antiviral activity against Ebolavirus Kikwit infected in human HeLa cells assessed as reduction in viral glycoprotein levels preincubated with cells for 2 hrs followed by viral infection measured after 48 hrs by immunostaining based assay; type: functional, cell-based; conditions: hela
Ebolavirus [3] = assay: Antiviral activity against GFP-fused Ebolavirus infected in TERT-immortalized HMVEC assessed as reduction in viral replication preincubated with cells followed by viral infection measured after 3 to 4 days by fluorescence assay; type: functional
Human orthopneumovirus = assay: Antiviral activity against Respiratory syncytial virus A2 infected in human Hep2 cells assessed as reduction of virus-induced cytopathic effect after 4 days by Cell-Titer Glo assay; type: functional, cell-based
Hepatitis C virus = assay: Antiviral activity against Hepatitis C virus genotype 1b infected in human HuH7 cells preincubated with cells for 3 days followed by viral infection by luciferase assay; type: functional, cell-based, Hepacivirus hominis
HEp-2 = assay: Cytotoxicity against human Hep2 cells assessed as reduction in cell viability after 4 to 5 days by Cell-Titer Glo assay; type: cell-based; conditions: hep-2
MT4 = assay: Cytotoxicity against human MT4 cells assessed as reduction in cell viability after 4 to 5 days by Cell-Titer Glo assay; type: cell-based; conditions: mt4
Ebolavirus [4] = assay: Antiviral activity against Ebolavirus Kikwit infected in human macrophages preincubated with cells for 2 hrs followed by viral infection measured after 48 hrs; type: functional
Plasma [5] = assay: Half life in human plasma at 2 uM by LC/MS/MS analysis; type: ADME, cell-free; conditions: 2 µM
Plasma [6] = assay: Prodrug conversion in rhesus monkey plasma assessed as (2R,3R,4S,5R)-2-(4-aminopyrrolo[1,2-f][1,2,4]triazin-7-yl)-3,4-dihydroxy-5-(hydroxymethyl)tetrahydrofuran-2-carbonitrile formation at 10 mg/kg, iv administered as single bolus dose; type: ADME, organism-based, Macaca mulatta; conditions: in vivo
Method in brief: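 Rhesus monkeys received a single 10 mg/kg iv slow bolus. Plasma was sampled over time, and the prodrug and the parent nucleoside formed from it were both quantified to give a concentration–time profile. Values are mean ± SD, n = 3 per time point.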

PBMC [7] = assay: Drug metabolism in rhesus monkey PBMC assessed as ((2R,3S,4R,5R)-5-(4-aminopyrrolo[1,2-f][1,2,4]triazin-7-yl)-5-cyano-3,4-dihydroxytetrahydrofuran-2-yl)methyl tetrahydrogen triphosphate levels at 10 mg/kg, iv administered as single bolus dose up to 2 hrs; type: ADME, organism-based, Macaca mulatta; conditions: in vivo
Method in brief: (§1)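 Rhesus monkeys received a single 10 mg/kg iv slow bolus. The active triphosphate metabolite was measured inside PBMCs over time to build a concentration–time profile. Values are mean ± SD, n = 3 per time point.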

PBMC [8] = assay: Time at which plasma concentration greater than in vitro EBOV antiviral IC50 in rhesus monkey PBMC assessed as ((2R,3S,4R,5R)-5-(4-aminopyrrolo[1,2-f][1,2,4]triazin-7-yl)-5-cyano-3,4-dihydroxytetrahydrofuran-2-yl)methyl tetrahydrogen triphosphate levels at 10 mg/kg, iv administered as single bolus; type: ADME, organism-based, Macaca mulatta; conditions: in vivo; method in brief: as §1
Ebolavirus [9] = assay: Antiviral activity against Ebolavirus infected in rhesus monkey assessed as survival rate at 3 mg/kg, iv qd administered continuously starting from day 3 post infection for 12 days measured on day 28 (reference value: 33%); type: functional; conditions: Orthoebolavirus, in Macaca mulatta
Ebolavirus [10] = assay: Antiviral activity against Ebolavirus infected in rhesus monkey assessed as viral RNA copies at 10 mg/kg, iv administered daily administered daily starting from day 3 post infection measured on day 5 and 7 (reference value: 10^9 copies/ml); type: functional
[11] = Drug uptake in cynomolgus monkey testes at 10 mg/kg, iv at 4 hrs post dose; type: ADME, organism-based, Macaca fascicularis, Testis; conditions: in vivo
[12] = Drug uptake in cynomolgus monkey epididymis at 10 mg/kg, iv at 4 hrs post dose; type: ADME, organism-based, Macaca fascicularis; conditions: in vivo
Plasma [13] = assay: Drug uptake in cynomolgus monkey plasma at 10 mg/kg, iv at 4 hrs post dose; type: ADME, organism-based, Macaca fascicularis; conditions: in vivo
[14] = Drug metabolism in cynomolgus monkey testes at 10 mg/kg, iv after 168 hrs post dose; type: ADME, organism-based, Macaca fascicularis, Testis; conditions: in vivo
Brain [15] = assay: Drug uptake in cynomolgus monkey brain at 10 mg/kg, iv at 4 hrs post dose; type: ADME, organism-based, Macaca fascicularis; conditions: in vivo
Brain [16] = assay: Drug uptake in cynomolgus monkey brain at 10 mg/kg, iv at 168 hrs post dose; type: ADME, organism-based, Macaca fascicularis; conditions: in vivo
Homo sapiens [17] = assay: Toxicity in iv dosed phase-1 acute meningoencephalytis patient administered as single dose; type: organism-based; conditions: in vivo
Homo sapiens [18] = assay: Toxicity in phase-1 acute meningoencephalytis patient at 150 mg, iv qd administered daily for 2 days followed by 225 mg for 14 days; type: organism-based; conditions: in vivo
Ebolavirus [19] = assay: Antiviral activity against Ebolavirus infected in rhesus monkey assessed as survival rate at 10 mg/kg, iv administered daily starting from day 3 post infection for 12 days relative to control; type: functional; conditions: Orthoebolavirus, in Macaca mulatta
[20] = Inhibition of Respiratory syncytial virus A2 RNA-dependent-RNA polymerase assessed as reduction in RNP transcriptional activity after 90 mins in presence of [gamma-32P]ATP by agarose gel based phosphorimaging assay; parameters: species or system Human respiratory syncytial virus A2
[21] = Inhibition of Hepatitis C virus genotype 1b NS5B RNA-dependent-RNA polymerase preincubated for 5 mins followed by [alpha-33P]GTP addition measured after 90 mins by phosphorimaging assay; parameters: species or system Hepatitis C virus subtype 1b
[22] = target: T1, DNA-directed RNA polymerase, mitochondrial (Homo sapiens, UniProt O00411); assay: Inhibition of human mitochondrial RNA polymerase after 30 mins in presence of [33P]GTP
[23] = Inhibition of RNA polymerase 2 in human HeLa cells preincubated for 5 mins with […] as substrate followed by addition of cell extract measured after 1 hr by SDS-PAGE method
[24] = target: T2, DNA polymerase alpha catalytic subunit (Homo sapiens, UniProt P09884); assay: Inhibition of recombinant human DNA polymerase alpha preincubated with enzyme followed by addition of dATP/dGTP/TTP as substrate in presence of […] by phosphorimaging assay
T2 sequence (P09884 whole entry): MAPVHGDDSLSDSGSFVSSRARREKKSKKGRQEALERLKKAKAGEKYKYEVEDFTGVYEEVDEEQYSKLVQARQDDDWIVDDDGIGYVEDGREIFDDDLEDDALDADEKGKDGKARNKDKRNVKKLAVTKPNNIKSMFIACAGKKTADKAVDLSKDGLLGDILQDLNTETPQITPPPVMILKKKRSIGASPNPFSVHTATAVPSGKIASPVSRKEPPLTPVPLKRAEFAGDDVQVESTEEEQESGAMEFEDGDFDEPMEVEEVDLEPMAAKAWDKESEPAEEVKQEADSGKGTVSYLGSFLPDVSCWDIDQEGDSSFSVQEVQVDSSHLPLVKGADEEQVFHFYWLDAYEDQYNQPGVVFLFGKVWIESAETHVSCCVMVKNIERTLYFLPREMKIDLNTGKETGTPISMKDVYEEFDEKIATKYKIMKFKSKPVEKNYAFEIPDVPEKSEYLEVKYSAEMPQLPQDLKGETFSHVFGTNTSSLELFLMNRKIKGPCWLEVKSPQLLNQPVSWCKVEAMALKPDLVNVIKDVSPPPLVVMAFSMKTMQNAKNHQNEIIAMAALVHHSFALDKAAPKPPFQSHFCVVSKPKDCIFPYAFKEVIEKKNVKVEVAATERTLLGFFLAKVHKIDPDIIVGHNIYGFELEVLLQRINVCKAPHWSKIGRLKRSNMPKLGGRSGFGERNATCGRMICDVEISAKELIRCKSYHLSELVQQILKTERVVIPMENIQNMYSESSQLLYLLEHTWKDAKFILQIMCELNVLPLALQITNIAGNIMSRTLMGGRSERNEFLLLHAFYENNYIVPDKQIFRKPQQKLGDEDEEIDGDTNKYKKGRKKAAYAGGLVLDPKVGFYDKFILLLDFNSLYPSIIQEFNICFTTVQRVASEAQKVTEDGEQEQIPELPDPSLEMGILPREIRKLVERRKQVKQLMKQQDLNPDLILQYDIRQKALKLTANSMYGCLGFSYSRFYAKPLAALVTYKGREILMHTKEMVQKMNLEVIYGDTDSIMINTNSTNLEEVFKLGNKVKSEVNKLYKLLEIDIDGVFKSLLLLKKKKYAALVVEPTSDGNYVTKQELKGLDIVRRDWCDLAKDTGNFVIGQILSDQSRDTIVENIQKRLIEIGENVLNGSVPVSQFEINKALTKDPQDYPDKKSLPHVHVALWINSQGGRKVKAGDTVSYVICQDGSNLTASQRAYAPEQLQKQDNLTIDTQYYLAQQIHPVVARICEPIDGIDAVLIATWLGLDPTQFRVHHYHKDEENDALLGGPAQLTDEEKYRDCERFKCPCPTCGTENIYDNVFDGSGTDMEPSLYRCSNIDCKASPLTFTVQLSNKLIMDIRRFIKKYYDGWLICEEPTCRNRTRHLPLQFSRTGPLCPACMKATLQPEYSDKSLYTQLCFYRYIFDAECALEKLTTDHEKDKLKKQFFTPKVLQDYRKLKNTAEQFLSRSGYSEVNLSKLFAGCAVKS

DNA polymerase beta = DNA polymerase beta (Homo sapiens, UniProt P06746); assay: Inhibition of recombinant human DNA polymerase beta preincubated with enzyme followed by addition of dATP/dGTP/TTP as substrate in presence of […] by phosphorimaging assay
[25] = Inhibition of recombinant human DNA polymerase gamma preincubated with enzyme followed by addition of dATP/dGTP/TTP as substrate in presence of […] by phosphorimaging assay
[26] = target: T1, DNA-directed RNA polymerase, mitochondrial; assay: Inhibition of human mitochondrial RNA polymerase assessed as single nucleotide incorporation rate in presence of 5'-[32P]-R12/D18 as primer/template by PAGE based phosphorimaging assay; parameters: scale not given: the % may be the effect or the level left
[27] = Inhibition of recombinant human DNA polymerase gamma assessed as single nucleotide incorporation rate after 5 to 90 mins in presence of [32P]-D19/D36 as primer/template by PAGE based phosphorimaging assay; parameters: scale not given: the % may be the effect or the level left
PBMC [28] = assay: Drug level in rhesus monkey PBMC treated with (S)-2-Ethylbutyl 2-(((S)-(((2R,3S,4R,5R)-5-(4-Aminopyrrolo-[2,1-f][1,2,4]triazin-7-yl)-5-cyano-3,4-dihydroxytetrahydrofuran-2-yl)methoxy)(phenoxy)phosphoryl)amino)propanoate at 10 mg/kg, iv administered as single bolus dose up to 2 hrs; type: ADME, organism-based, Macaca mulatta; conditions: in vivo
[29] = Drug level in TERT-immortalized HMVEC treated with (2S)-2-ethylbutyl 2-((((2R,3S,4R,5R)-5-(4-aminopyrrolo[1,2-f][1,2,4]triazin-7-yl)-5-cyano-3,4-dihydroxytetrahydrofuran-2-yl)methoxy)(phenoxy)phosphorylamino)propanoate at 1 uM after 2 to 72 hrs; type: ADME, cell-based; conditions: human
[30] = Drug level in human HeLa cells treated with (2S)-2-ethylbutyl 2-((((2R,3S,4R,5R)-5-(4-aminopyrrolo[1,2-f][1,2,4]triazin-7-yl)-5-cyano-3,4-dihydroxytetrahydrofuran-2-yl)methoxy)(phenoxy)phosphorylamino)propanoate at 1 uM after 2 to 72 hrs; type: ADME, cell-based
Macrophage = assay: Drug level in human macrophages treated with (2S)-2-ethylbutyl 2-((((2R,3S,4R,5R)-5-(4-aminopyrrolo[1,2-f][1,2,4]triazin-7-yl)-5-cyano-3,4-dihydroxytetrahydrofuran-2-yl)methoxy)(phenoxy)phosphorylamino)propanoate at 1 uM after 2 to 72 hrs; type: ADME, cell-based

T1 sequence (O00411 whole entry): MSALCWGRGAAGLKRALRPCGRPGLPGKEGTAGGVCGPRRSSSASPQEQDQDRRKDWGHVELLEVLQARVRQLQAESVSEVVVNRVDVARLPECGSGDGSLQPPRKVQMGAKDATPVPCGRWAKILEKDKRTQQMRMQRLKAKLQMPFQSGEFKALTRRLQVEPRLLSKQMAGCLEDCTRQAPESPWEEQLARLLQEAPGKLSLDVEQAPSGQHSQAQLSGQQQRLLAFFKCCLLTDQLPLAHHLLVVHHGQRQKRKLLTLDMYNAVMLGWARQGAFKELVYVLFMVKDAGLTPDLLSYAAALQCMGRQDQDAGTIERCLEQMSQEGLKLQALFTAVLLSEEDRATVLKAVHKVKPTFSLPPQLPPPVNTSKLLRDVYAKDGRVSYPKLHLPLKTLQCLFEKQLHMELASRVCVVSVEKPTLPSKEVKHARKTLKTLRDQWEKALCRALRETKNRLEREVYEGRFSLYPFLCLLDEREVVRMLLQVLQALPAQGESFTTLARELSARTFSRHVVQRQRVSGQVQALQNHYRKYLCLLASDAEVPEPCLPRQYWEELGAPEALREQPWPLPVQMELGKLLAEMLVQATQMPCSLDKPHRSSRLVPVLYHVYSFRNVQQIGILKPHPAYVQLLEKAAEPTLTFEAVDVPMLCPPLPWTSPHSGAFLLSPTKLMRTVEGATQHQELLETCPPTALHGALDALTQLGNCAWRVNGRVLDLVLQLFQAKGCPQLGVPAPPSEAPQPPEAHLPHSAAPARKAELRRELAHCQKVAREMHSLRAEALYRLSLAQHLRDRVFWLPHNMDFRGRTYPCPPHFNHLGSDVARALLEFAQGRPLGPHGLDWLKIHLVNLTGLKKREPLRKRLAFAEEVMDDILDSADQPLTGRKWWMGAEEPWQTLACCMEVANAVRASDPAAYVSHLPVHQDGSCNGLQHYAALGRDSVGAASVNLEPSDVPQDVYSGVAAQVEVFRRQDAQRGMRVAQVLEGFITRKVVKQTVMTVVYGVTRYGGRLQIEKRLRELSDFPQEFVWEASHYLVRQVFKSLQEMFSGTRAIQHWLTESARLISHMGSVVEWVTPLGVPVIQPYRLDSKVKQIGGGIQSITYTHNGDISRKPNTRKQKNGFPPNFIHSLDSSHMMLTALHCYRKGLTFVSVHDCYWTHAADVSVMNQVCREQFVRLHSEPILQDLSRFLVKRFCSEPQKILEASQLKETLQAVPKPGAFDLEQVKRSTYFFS

SMILES: CCC(CC)COC(=O)[C@H](C)N[P@](=O)(OC[C@H]1O[C@@](C#N)(c2ccc3c(N)ncnn23)[C@H](O)[C@@H]1O)Oc1ccccc1
- logD [1]: 2.1
- EC50 (Ebolavirus [2]): 100 nM
- EC50 (Ebolavirus [3]): 53 nM
- EC50 (Human orthopneumovirus): 15 nM
- EC50 (Hepatitis C virus): 57 nM
- CC50 (HEp-2): 6100 nM
- CC50 (MT4): 1700 nM
- EC50 (Ebolavirus [4]): 86 nM
- t1/2 (Plasma [5]): 1.15 h
- Drug metabolism (Plasma [6]): Metabolite_Detected
- Drug metabolism (PBMC [7]): Metabolite_Detected
- Time (PBMC [8]): 24 h
- survival at 3 mg/kg (Ebolavirus [9]): 66%
- Activity (Ebolavirus [10]): <80000 mL⁻¹
- Drug uptake [11]: Active
- Drug uptake [12]: Active
- Drug uptake (Plasma [13]): Active
- Drug uptake [14]: Metabolite_Detected
- Drug uptake (Brain [15]): Not Active
- Drug uptake (Brain [16]): Active
- Activity (Homo sapiens [17]): Non-Toxic
- Activity (Homo sapiens [18]): Non-Toxic
- survival at 10 mg/kg (Ebolavirus [19]): 100%

SMILES: N#C[C@@]1(c2ccc3c(N)ncnn23)O[C@H](COP(=O)(O)OP(=O)(O)OP(=O)(O)O)[C@@H](O)[C@H]1O [RDV-TP]
- IC50 [20]: 1100 nM
- IC50 [21]: 5000 nM
- IC50 [22]: > 200000 nM
- IC50 [23]: > 200000 nM
- IC50 [24]: > 200000 nM
- IC50 (DNA polymerase beta): > 200000 nM
- IC50 [25]: > 200000 nM
- Activity [26]: 6%
- Activity [27]: 0%
- Drug metabolism (PBMC [28]): Metabolite_Detected
- Drug metabolism [29]: Metabolite_Detected
- Drug metabolism [30]: Metabolite_Detected
- Drug metabolism (Macrophage): Metabolite_Detected
